Drawing on ChEMBL document CHEMBL1165965, “Synthesis and structure-activity relationships of 1,2,3,4-tetrahydropyrido[2,3-b]pyrazines as potent and selective inhibitors of the anaplastic lymphoma kinase” (Bioorg Med Chem, 2010), this text covers inhibition for ten compounds.

For experiment [1], the target named is T1, cGMP-dependent protein kinase 1 (Homo sapiens) (UniProt Q13976).
T1 sequence (whole entry): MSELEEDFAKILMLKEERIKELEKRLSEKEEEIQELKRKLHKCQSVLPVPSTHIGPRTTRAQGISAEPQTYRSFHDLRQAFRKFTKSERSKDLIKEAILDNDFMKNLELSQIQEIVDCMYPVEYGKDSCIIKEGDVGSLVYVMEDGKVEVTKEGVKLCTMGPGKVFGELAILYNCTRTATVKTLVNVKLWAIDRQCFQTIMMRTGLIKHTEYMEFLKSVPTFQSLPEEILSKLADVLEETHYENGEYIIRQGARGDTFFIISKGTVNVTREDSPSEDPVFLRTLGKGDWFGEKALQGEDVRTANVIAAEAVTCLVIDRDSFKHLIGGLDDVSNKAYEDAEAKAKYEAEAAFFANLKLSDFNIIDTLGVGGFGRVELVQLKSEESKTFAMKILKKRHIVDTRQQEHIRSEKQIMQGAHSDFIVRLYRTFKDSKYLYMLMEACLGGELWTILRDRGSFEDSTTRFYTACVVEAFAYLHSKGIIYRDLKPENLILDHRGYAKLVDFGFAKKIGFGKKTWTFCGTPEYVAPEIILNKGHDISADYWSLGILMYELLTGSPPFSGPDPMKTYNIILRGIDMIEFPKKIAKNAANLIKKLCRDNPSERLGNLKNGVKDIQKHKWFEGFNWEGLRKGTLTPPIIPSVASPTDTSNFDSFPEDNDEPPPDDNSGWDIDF
Put plainly: Inhibition of PRKG1 at 1 uM.

The target in experiment [2] is T2, Aurora kinase A (Homo sapiens) (UniProt O14965).
T2 sequence (whole entry): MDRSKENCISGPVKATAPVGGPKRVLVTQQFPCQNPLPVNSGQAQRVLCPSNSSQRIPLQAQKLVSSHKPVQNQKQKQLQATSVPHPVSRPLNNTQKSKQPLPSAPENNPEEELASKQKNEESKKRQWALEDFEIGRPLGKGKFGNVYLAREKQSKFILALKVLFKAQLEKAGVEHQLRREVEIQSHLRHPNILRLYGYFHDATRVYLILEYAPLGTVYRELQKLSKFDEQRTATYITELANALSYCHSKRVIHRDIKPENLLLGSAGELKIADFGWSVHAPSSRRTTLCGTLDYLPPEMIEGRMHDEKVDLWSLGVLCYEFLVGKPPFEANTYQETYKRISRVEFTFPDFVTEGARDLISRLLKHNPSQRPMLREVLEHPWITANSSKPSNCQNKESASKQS
Put plainly: Inhibition of AURKA at 1 uM. Put shortly:
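Ambit KINOMEscan screen at a single concentration across a 250–400 kinase panel, recorded as percent inhibition. Selectivity was expressed as S(90), the fraction of kinases inhibited >90%.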

The target of experiment [3] is T3, Serine/threonine-protein kinase Nek1 (Homo sapiens) (UniProt Q96PY6).
T3 sequence (whole entry): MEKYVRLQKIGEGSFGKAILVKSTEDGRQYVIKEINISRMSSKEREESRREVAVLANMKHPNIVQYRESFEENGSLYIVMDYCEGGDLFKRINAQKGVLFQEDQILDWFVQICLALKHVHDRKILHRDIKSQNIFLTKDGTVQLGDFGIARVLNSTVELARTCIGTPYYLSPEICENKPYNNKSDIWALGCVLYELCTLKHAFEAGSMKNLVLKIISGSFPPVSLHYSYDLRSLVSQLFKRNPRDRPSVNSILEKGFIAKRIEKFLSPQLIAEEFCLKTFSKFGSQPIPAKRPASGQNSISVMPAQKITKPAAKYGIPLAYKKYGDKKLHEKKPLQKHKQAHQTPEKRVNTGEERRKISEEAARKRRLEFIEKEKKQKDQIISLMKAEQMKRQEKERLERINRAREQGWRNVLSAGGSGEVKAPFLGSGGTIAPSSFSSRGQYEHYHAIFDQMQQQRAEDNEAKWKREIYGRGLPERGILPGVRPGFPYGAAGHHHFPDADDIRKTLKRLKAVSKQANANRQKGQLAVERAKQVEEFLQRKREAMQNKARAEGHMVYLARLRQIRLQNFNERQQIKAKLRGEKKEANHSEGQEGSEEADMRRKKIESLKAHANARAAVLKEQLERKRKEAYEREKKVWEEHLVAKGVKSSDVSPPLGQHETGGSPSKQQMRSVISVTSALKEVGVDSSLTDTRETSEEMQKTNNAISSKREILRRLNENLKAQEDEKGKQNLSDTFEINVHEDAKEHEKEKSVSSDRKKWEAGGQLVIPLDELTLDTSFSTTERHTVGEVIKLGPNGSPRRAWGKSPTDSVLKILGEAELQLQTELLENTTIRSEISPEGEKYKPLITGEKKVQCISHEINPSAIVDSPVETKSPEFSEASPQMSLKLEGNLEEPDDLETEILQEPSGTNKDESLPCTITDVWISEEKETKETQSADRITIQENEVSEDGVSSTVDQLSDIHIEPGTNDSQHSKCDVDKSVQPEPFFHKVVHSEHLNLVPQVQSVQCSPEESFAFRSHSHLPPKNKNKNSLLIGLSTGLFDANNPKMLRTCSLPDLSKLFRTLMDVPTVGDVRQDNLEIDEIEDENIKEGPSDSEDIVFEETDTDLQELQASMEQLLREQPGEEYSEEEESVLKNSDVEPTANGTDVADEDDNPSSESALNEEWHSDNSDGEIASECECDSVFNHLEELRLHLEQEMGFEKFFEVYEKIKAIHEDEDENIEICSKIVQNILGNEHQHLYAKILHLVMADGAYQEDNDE
The experiment in a line: Inhibition of NEK1 at 1 uM.

Regarding `FC(F)(F)c1ccc(Cl)cc1CN1CCNc2ncc(-c3ccnc(N4CCNCC4)c3)cc21`, the inhibition – broadly, the percentage by which the read-out fell short of the control – in experiment [1] was less than 50%; in experiment [2] it was 68%; in experiment [3], less than 50%.
As to `CN1CCN(c2ccc(-c3cnc4c(c3)N(Cc3cc(Cl)ccc3Cl)CCN4)cn2)CC1`, the inhibition in experiment [1], in experiment [2] and in experiment [3] was less than 50% each time.
Take `COC1CCN(C(=O)c2ccc(-c3cnc4c(c3)N(Cc3cc(Cl)ccc3C(F)(F)F)CCN4)cc2)CC1`: the inhibition in experiment [1], in experiment [2] and in experiment [3] was less than 50% in each case.
For `O=C(c1ccc(-c2cnc3c(c2)N(Cc2cc(Cl)ccc2C(F)(F)F)CCN3)cc1)N1CCCCC1`, the inhibition in experiment [1] and in experiment [2] was less than 50% each time.
On to `O=C(O)c1ccc(-c2cnc3c(c2)N(Cc2cc(Cl)ccc2C(F)(F)F)CCN3)cc1`, for which the inhibition in experiment [1] is less than 50%; in experiment [2] it was 80.2%.
As to `CN1CCN(c2ccc(-c3cnc4c(c3)N(Cc3cc(F)ccc3F)CCN4)cn2)CC1`, the inhibition in experiment [1], in experiment [2] and in experiment [3] was less than 50% throughout.
`O=C(c1ccc(-c2cnc3c(c2)N(Cc2cc(Cl)ccc2C(F)(F)F)CCN3)cc1)N1CCC(N2CCCC2)CC1`: the results for the inhibition in experiment [1], in experiment [2] and in experiment [3] were less than 50%, 69.5% and less than 50%, respectively.
As for `CN1CCN(c2ccc(-c3cnc4c(c3)N(Cc3c(F)ccc(F)c3Cl)CCN4)cn2)CC1`, the inhibition in experiment [1], in experiment [2] and in experiment [3] was less than 50% in each case.
On to `CC(=O)N1CCN(c2cc(-c3cnc4c(c3)N(Cc3cc(Cl)ccc3C(F)(F)F)CCN4)ccn2)CC1`, for which the results for the inhibition in experiment [1], in experiment [2] and in experiment [3] were less than 50%, 68% and less than 50%, respectively.
Turning to `CN1CCN(c2ccc(-c3cnc4c(c3)N(Cc3cc(Cl)ccc3C(F)(F)F)CCN4)cn2)CC1`, the inhibition in experiment [1], in experiment [2] and in experiment [3] was less than 50% throughout.
